Publication PMC8603004 (EFSA Journal, 2021)

How the values were obtained:
[1] = Incubation of 14C‐3‐NOP in liver fractions; format: in vitro ADME, humans; conditions: human, liver S9 and liver cytosol
How it was run: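 14C-labelled test compound was incubated with or without NAD+ in liver S9, cytosol and microsomes from Sprague–Dawley rat, Wistar Han rat, Beagle dog and human. Aliquots were taken at several time points and the proteins precipitated. Supernatants were analysed by liquid scintillation counting and radio-HPLC, and half-life was derived from the time course.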

Wistar Han rats = format: in vivo; conditions: males and females; effects on spermatogenesis and corpora lutea
[2] = ADME in four lactating cows; format: in vivo
Wistar rats [3] = assay: 52‐week oral gavage study; format: in vivo
Acute inhalation test = format: in vivo, Wistar rats; conditions: Wistar, rat, in vivo, inhaled
Wistar rats [4] = assay: Acute inhalation test; format: in vivo
[5] = test system: human peripheral blood lymphocytes; assay: In vitro micronucleus assay; format: cell-based
ADME in a lactating goat = format: in vivo
[6] = test system: Chinese hamster V79 cells; assay: In vitro micronucleus assay with CREST staining; format: cell-based
[7] = test system: Chinese hamster V79 cells; assay: In vitro micronucleus assay; format: cell-based
How it was run: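 OECD TG 487 study, non-GLP, in Chinese hamster V79 cells. Concentrations were set from a dose-range finding test. Without S9-mix, cells had continuous 24 h treatment up to 1,243 μg/mL. With S9-mix, cells had short 4 h treatment plus 20 h recovery up to 310 μg/mL. Micronuclei were scored against the historical vehicle control range.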

[8] = Third in vitro rumen fluid trial; conditions: 39°C
[9] = Third in vitro rumen fluid trial; conditions: 39°C; remark: listed apart in the source
Wistar rats [10] = assay: Prenatal developmental toxicity study; conditions: rat, in vivo
[11] = Mass balance with volatile trapping and tissue distribution study; format: in vivo, male Wistar rats
How it was run: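 Mass balance under OECD TG 417 in male Wistar rats given a single oral dose of 500 mg/kg bw 14C-labelled test compound. Rats were housed individually in air-tight glass metabolism cages. Volatiles were adsorbed in trapping solutions over 0–8 h and 8–24 h, and urine and faeces were collected over 0–24 h. Tissues, carcass and GI contents were taken at 24 h and results expressed as % of dose.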

O=[N+]([O-])OCCCO [3‐NOP, propan‐1,3‐diol‐mononitrate]
half-life [1]: ~42 min
NOAEL (Wistar Han rats): 100 mg 3‐NOP/kg bw per day
Skin irritation potential (Skin irritation study): skin irritant
Radioactivity excreted via faeces, mean ([2]; 1.8 g/animal per day, 7 days): 2.7 % of radioactivity totally app
Radioactivity excreted via milk, mean ([2]; 1.8 g/animal per day, 7 days): 16.82 % of radioactivity totally app
Radioactivity excreted via urine, mean ([2]; 1.8 g/animal per day, 7 days): 4 % of radioactivity totally app
Radioactivity remaining in the total tissues ([2]; 1.8 g/animal per day, 7 days): 6.2 % of radioactivity totally app
Total radioactivity excreted ([2]; 1.8 g/animal per day, 7 days): 23.5%
Total recovery at sacrifice ([2]; 1.8 g/animal per day, 7 days): approximately 30%
3‐NOP and NOPA in total excreta, worst‐case scenario ([2]; dairy cows): ≤ 0.2%
Residue in milk, not found above the LOQ ([2]; in vivo): < 8 μg 3‐NOP‐equivalents/kg
Residue in tissues, not found above the LOQ ([2]; in vivo): < 21 μg 3‐NOP‐equivalents/kg
Amount in urine ([2]; urine of one animal (day 2–day 6)): 0.1 % of the dose
NOAEL (Wistar rats [3]; females): 600 mg 3‐NOP/kg bw per day
NOAEL (Wistar rats [3]; males): 100 mg 3‐NOP/kg bw per day
LC50 at 4 h (Acute inhalation test): > 5 µg/mL
Mortality (Wistar rats [4]; 1 and 5 mg/L): No mortality occurred
Acute inhalation toxicity class according to the GHS (Wistar rats [4]; rat, in vivo): class 5
No observed adverse effect concentration (NOAEC) (Wistar rats [4]; rat, in vivo): exceed 5 mg/L
Frequency of micronuclei ([5]; 164, 512 and 1,211 μg/mL, with and without S9‐mix): no increase in the frequency of micronuclei
Cytotoxicity ([5]; up to 1,211 μg/mL): No cytotoxicity
Milk radioactivity in the aqueous phase of milk (ADME in a lactating goat; 0–8 h after the sixth day of administration): 75.2%
Radioactivity excreted via faeces (ADME in a lactating goat; 4.34 mg/kg bw per day, 7 days): 1.9 % of total radioactivity appli
Radioactivity excreted via milk (ADME in a lactating goat; 4.34 mg/kg bw per day, 7 days): 6.42 % of total radioactivity appli
Radioactivity excreted via urine (ADME in a lactating goat; 4.34 mg/kg bw per day, 7 days): 3.5 % of total radioactivity appli
Radioactivity in the intestinal tract content (ADME in a lactating goat; 4.34 mg/kg bw per day, 7 days): 1.14 % of total radioactivity appli
Radioactivity remaining in the total edible tissues (ADME in a lactating goat; 4.34 mg/kg bw per day, 7 days): 4.98 % of total radioactivity appli
Total radioactivity excreted (ADME in a lactating goat; 4.34 mg/kg bw per day, 7 days): 11.85%
Total recovery at sacrifice (ADME in a lactating goat; 4.34 mg/kg bw per day, 7 days): 17.97%
Milk radioactivity in the aqueous phase of milk (ADME in a lactating goat; 8–24 h after the sixth day of administration): 59.0%
Radioactive residues in plasma (ADME in a lactating goat; 24 h after the first administration): 0.61 mg 3‐NOP‐eq/kg
Radioactive residues in plasma (ADME in a lactating goat; at sacrifice): 3.72 mg 3‐NOP‐equivalents/kg
Nitrate esters in milk, not detectable (LOD) (ADME in a lactating goat; milk collected 0–8 h post‐dose): < 0.82 mg 3‐NOP‐equivalent/kg
Nitrate esters in milk, not detectable (LOD) (ADME in a lactating goat; milk collected 8–24 h post‐dose): < 0.43 mg 3‐NOP‐equivalent/kg
Plasma radioactivity non‐extractable in the protein precipitate (ADME in a lactating goat; plasma collected at sacrifice): Eighty‐five
Micronuclei containing chromosome fragments (CREST staining) ([6]; 540 μg/mL): 79%
Micronucleus frequency ([6]; with metabolic activation, 3 + 21 h, at 540, 570 and 600 μg/mL): statistically significant increase in micronuclei
Micronucleus frequency ([7]; absence of metabolic activation, up to 1,243 μg/mL, 24 h): no increase in micronucleus frequency
Micronucleus frequency ([7]; presence of metabolic activation, up to 310 μg/mL, 4 + 20 h): statistically significant increase in micronuclei
3‐NOP concentration remaining after 16 h ([8]; 1 mg/L, anaerobic, n = 6): 1.0%
3‐NOP concentration remaining after 16 h ([8]; aerobic control, n = 2): 31.9%
3‐NOP concentration remaining after 16 h ([9]; 1 mg/L, anaerobic, n = 6): 0.7%
3‐NOP concentration remaining after 16 h ([9]; aerobic control, n = 2): 27.9%
Maternal NOAEL (Wistar rats [10]): 300 mg/kg bw per day
Radioactivity exhaled ([11]; 0 to 8 h post‐dose): 64.3%
Dose recovered in faeces ([11]; 0 to 24 h): 1.2 % of the dose
Dose recovered in urine ([11]; 0 to 24 h): 9.8 % of the dose
Radioactivity exhaled ([11]; 8 to 24 h post‐dose): 13.0%
Dose in the gastrointestinal tract content ([11]; 24 h): 0.5 % of the dose
Dose remaining in the tissues and carcass ([11]; 24 h): 7.7 % of the dose
Overall recovery of radioactivity ([11]; 24 h): 99.3%
Dose recovered from the volatile traps (almost all as 14CO2) ([11]; 24 h after single oral 500 mg/kg bw): 77.4 % of the dose
Mean concentration of radioactive compounds in blood ([11]; 24 h post‐dose): 48.7 μg 3‐NOP‐eq/g
Radioactivity concentration in adrenal glands ([11]; 24 h post‐dose): 159.3 μg 3‐NOP‐eq/g
Radioactivity concentration in brain ([11]; 24 h post‐dose): 24.8 μg 3‐NOP‐eq/g
Radioactivity concentration in fat ([11]; 24 h post‐dose): 58.9 μg 3‐NOP‐eq/g
Radioactivity concentration in kidney ([11]; 24 h post‐dose): 118.4 μg 3‐NOP‐eq/g
Radioactivity concentration in liver ([11]; 24 h post‐dose): 184.5 μg 3‐NOP‐eq/g
Radioactivity concentration in muscle ([11]; 24 h post‐dose): 42.4 μg 3‐NOP‐eq/g
